In ChEMBL document CHEMBL5625176, “Immunosuppressive effects of new thiophene-based KV1.3 inhibitors” (Eur J Med Chem, 2023):
Values after ≈ are worked out from the molar mass of the structure shown. Active and inactive are the calls of the source. The calls are words filed in the database; no cut-off is given here.

Assays:
[1] = Aqueous solubility of compound in DMEM; type: physicochemical
T-cell [2] = test: Induction of cell cycle arrest at G0/G1 phase in human PBMC derived PHA-activated T-lymphocytes assessed as reduction G2/M phase cells at 30 uM measured after 5 days by flow cytometric analysis; type: functional, cell-based; settings: time 5.0 day
In short: (§1)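 PHA-activated PBMC exposed to compounds (30 μM) for 5 days in RPMI/10% heat-inactivated calf serum/2 mM L-glutamine, scraped off and incubated 1 h at 4 °C in the dark. Cell cycle read by flow cytometry and scored as G0/G1 versus cycling (S+G2/M) percentage. Mean ± SD of 3 experiments; unpaired t-test against untreated cells.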

hERG (KCNH2) = hERG (KCNH2) (Homo sapiens, UniProt Q12809); test: Inhibition of hERG overexpressed in HEK293 cells at 5 uM relative to control; type: toxicity, cell-based; settings: HEK293 cells overexpressing hERG
[3] = target: T1, Potassium voltage-gated channel subfamily A member 3 (Homo sapiens, UniProt P22001); test: Inhibition of human Kv1.3 expressed in mouse LTK- cells by manual patch clamp electrophysiological recording; type: cell-based
In short: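 Mouse Ltk⁻ fibroblasts in DMEM/10% horse serum transiently transfected with hKv1.3 plasmid plus eGFP marker, and recorded 24 h later. Whole-cell patch clamp at 20–23 °C. Compounds diluted from DMSO stocks with final DMSO ≤0.1%, with 0.1% DMSO as vehicle control. Normalized current plotted against concentration and fitted with the Hill equation for IC50; mean ± SEM, n = cells.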

T-cell [4] = test: Inhibition of human PBMC derived PHA-activated T-lymphocytes activation assessed as inhibition of colony formation by measuring reduction in colony forming units at 30 uM incubated for 5 days by bright-field microscopic analysis; type: functional, cell-based; settings: time 5.0 day
In short: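 PBMC at 1.5 × 10⁶ cells/mL treated with compounds (30 μM) together with PHA-L (240 ng/mL) for 5 days in RPMI with 10% heat-inactivated bovine calf serum and 2 mM L-glutamine. After medium removal, wells imaged by bright-field microscopy at 2× and colonies (CFU) counted. Mean ± SD of 3 experiments.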

[5] = target: T1, Potassium voltage-gated channel subfamily A member 3; test: Inhibition of Kv1.3 (unknown origin) expressed in PBMC derived PHA-activated T-lymphocyte cells incubated for 5 days by manual patch clamp method; type: cell-based
In short: (§2)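 Whole-cell recording on PBMC stimulated 5 days with PHA-L (240 ng/mL); about 90% of cells CD3⁺. Large cells chosen; cells with currents ≤500–600 pA discarded. Bath in mM: 130 NaCl, 5 KCl, 2 CaCl₂, 2 MgCl₂, 10 HEPES, 5 glucose, pH 7.4; pipette KF-based with 11 EGTA, pH 7.2. Leak-subtracted two-step outward K⁺ current. Single concentration 5 μM, or 0.05 nM–50 μM for curves; peak normalized to control.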

[6] = target: T1, Potassium voltage-gated channel subfamily A member 3; test: Inhibition of Kv1.3 in human PBMC derived PHA-activated T-lymphocytes assessed as reduction in intracellular calcium level at 5 uM incubated for 2 hrs by Fluo-4 Ca2+ based flow cytometric analysis; type: cell-based; settings: T-lymphocyte
In short: (§3)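 PBMC activated 5 days with PHA, then given compounds at 5 μM for 2 h. Scraped and loaded with Fluo-4 (2 μM) plus anti-CD3-APC at 37 °C for 1 h, washed, and held 30 min at 37 °C with compound (5 μM) before flow cytometry. Fluo-4 MFI of the CD3⁺ gate, 3 replicates, normalized to untreated control; n = 4.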

[7] = target: T1, Potassium voltage-gated channel subfamily A member 3; test: Inhibition of human Kv1.3 expressed in Xenopus laevis Oocyte cells at 10 uM by manual patch clamp method relative to control; type: cell-based
In short: (§4)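 Human Kv1.3 cRNA injected into defolliculated Xenopus oocytes. Two-electrode voltage clamp 1–4 days later at 18–22 °C in ND96 (pH 7.5). Currents evoked by 1 s depolarizations, with inhibition read at the 0 mV step. Compounds from DMSO stock at ≤0.5% DMSO, either single 10 μM or rising concentrations fitted with the Hill equation for IC50.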

[8] = target: T1, Potassium voltage-gated channel subfamily A member 3; test: Inhibition of Kv1.3 (unknown origin) expressed in human PBMC derived PHA-activated T-lymphocyte cells assessed as reduction in total outward potassium current at 5 uM by patch clamp electrophysiology method; type: cell-based; in short: as §2
T-cell [9] = test: Induction of cell cycle arrest at G0/G1 phase in human PBMC derived PHA-activated T-lymphocytes assessed as reduction S phase cells at 30 uM measured after 5 days by flow cytometric analysis; type: functional, cell-based; settings: time 5.0 day; in short: as §1
T-cell line [10] = test: Cytotoxicity against human PBMC derived PHA-activated T-lymphocytes assessed as effect on total cell number at 30 uM incubated for 5 days by bright-field microscopic analysis; type: toxicity, cell-based; settings: 120 h, time 5 day
In short: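 Ficoll-purified PBMC at 1.5 × 10⁶ cells/mL in RPMI/10% heat-inactivated serum/2 mM L-glutamine, stimulated with PHA-L 240 ng/mL and exposed to compounds (30 μM) for 5 days. Cells then counted to give total cell number.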

[11] = Thermodynamic solubility of the compound at pH 7.4 incubated for 24 hrs under shaking condition by HPLC analysis; type: physicochemical; settings: buffer, read-out: Therm_solubility
In short: (§5)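 Supernatant diluted 1:2 or 1:10 in 0.1% TFA/MeCN 1:1 and quantified by reversed-phase UPLC at 290 nm against a 7-point calibration (1–100 μM). Mean of two independent experiments, in μM.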

T-cell line [12] = test: Cytotoxicity against human PBMC derived PHA-activated T-lymphocytes assessed as effect on cell viability by trypan blue staining based analysis; type: toxicity; settings: 30 µM
In short: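 PBMC purified by Ficoll gradient with red-cell lysis, seeded at 1.5 × 10⁶ cells/mL in RPMI with 10% heat-inactivated serum and 2 mM L-glutamine. Activated with PHA-L 240 ng/mL alongside compounds at 30 μM. Viability of treated versus untreated cells judged by trypan blue staining.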

[13] = Aqueous solubility of compound; type: physicochemical; settings: buffer; in short: as §5
[14] = target: T1, Potassium voltage-gated channel subfamily A member 3; test: Inhibition of Kv1.3 (unknown origin) expressed in Xenopus laevis Oocyte cell membrane by Electrophysiology recording; type: cell membranes
[15] = target: Potassium voltage-gated channel subfamily A member 6 (Homo sapiens) (UniProt P17658); test: Inhibition of Kv1.6 (unknown origin) expressed in Xenopus laevis Oocyte cells by electrophysiological recordings relative to control; type: cell-based; settings: concentration not given here
In short: (§6)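 Kv1.x cRNA expressed in defolliculated Xenopus oocytes and recorded by two-electrode voltage clamp 1–4 days after injection, at 18–22 °C in ND96 pH 7.5. 1 s pulses, analysed at 0 mV. Compounds applied at rising concentrations with ≤0.5% DMSO, and current inhibition relative to control fitted with the Hill equation.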

[16] = target: T1, Potassium voltage-gated channel subfamily A member 3; test: Inhibition of human Kv1.3 expressed in Xenopus laevis Oocyte cells by Electrophysiology recording; type: cell-based; in short: as §4
[17] = target: Potassium voltage-gated channel subfamily A member 1 (Homo sapiens, UniProt Q09470); test: Inhibition of Kv1.1 (unknown origin) expressed in Xenopus laevis Oocyte cells by electrophysiological recording; type: cell-based; in short: as §6
[18] = target: T1, Potassium voltage-gated channel subfamily A member 3; test: Inhibition of Kv1.3 in human PBMC derived PHA-activated T-lymphocytes assessed as reduction in intracellular calcium level at 5 uM incubated for 2 hrs by Fluo-4 Ca2+ based flow cytometric analysis relative to control; type: cell-based; settings: T-lymphocyte; in short: as §3
[19] = target: Potassium voltage-gated channel subfamily A member 4 (Homo sapiens) (UniProt P22459); test: Inhibition of Kv1.4 (unknown origin) expressed in Xenopus laevis Oocyte cells by electrophysiological recordings relative to control; type: cell-based; settings: concentration not given here; in short: as §6
[20] = Stability of compound in PBS at pH 7.4 measured for >=120 hrs by HPLC analysis; type: physicochemical; settings: buffer, pH 7.4, 120 h
In short: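 Aqueous stability: 10 mM DMSO stock diluted to a final 50 μM in PBS pH 7.4 with 20% MeCN and 0.5% DMSO, filtered, held at 37 °C. UPLC (BEH C18, 280 nm) injections every 4 h for the first 24 h, then every 8 h. Analyte AUC plotted against time; triplicates.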

[21] = target: T1, Potassium voltage-gated channel subfamily A member 3; test: Selectivity ratio of IC50 for inhibition of human Kv1.3 expressed in mouse LTK- cells to IC50 for inhibition of human Kv1.3 expressed in Xenopus laevis Oocyte cells; type: cell-based
[22] = target: Potassium voltage-gated channel subfamily A member 2 (Homo sapiens, UniProt P16389); test: Inhibition of Kv1.2 (unknown origin) expressed in Xenopus laevis Oocyte cells by electrophysiological recording; type: cell-based; in short: as §6
[23] = target: Potassium voltage-gated channel subfamily A member 5 (Homo sapiens) (UniProt P22460); test: Inhibition of Kv1.5 (unknown origin) expressed in Xenopus laevis Oocyte cells by electrophysiological recordings relative to control; type: cell-based; settings: concentration not given here; in short: as §6
T-cell [24] = test: Inhibition of anti-CD3 stimulated human T cell proliferation incubated for 15 to 30 mins in presence of IL-2 by 3H-thymidine uptake assay; type: functional, cell-based
[25] = target: T1, Potassium voltage-gated channel subfamily A member 3; test: Inhibition of Kv1.3 in human T-lymphocyte by electrophysiology recordings; type: cell-based; in short: as §2
[26] = target: T1, Potassium voltage-gated channel subfamily A member 3; test: Inhibition of Kv1.3 (unknown origin) expressed in CHO cells incubated for 10 mins by 86Rb+ efflux assay; type: cell-based
[27] = target: T1, Potassium voltage-gated channel subfamily A member 3; test: Inhibition of human Kv1.3 expressed in PHA-activated T-lymphocyte cells assessed as outward current at 1 uM incubated for 1 min by patch clamp electrophysiology method (reference value: 769.2 +/- 199.2 pA); type: cell-based
In short: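 Human PBMCs isolated by Ficoll gradient with red-cell lysis, seeded at 1.5 × 10⁶ cells/mL in RPMI with 10% heat-inactivated serum and 2 mM L-glutamine, then stimulated 5 days with PHA-L 240 ng/mL. Whole-cell patch clamp used a bath of (mM) 130 NaCl, 5 KCl, 10 HEPES, pH 7.4 and a pipette of 140 KF, 11 EGTA, pH 7.2. Large cells were selected, and cells with currents ≤500–600 pA were discarded. Outward current was leak-subtracted and compared to control by paired t-test.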

T1 sequence (P22001 whole entry): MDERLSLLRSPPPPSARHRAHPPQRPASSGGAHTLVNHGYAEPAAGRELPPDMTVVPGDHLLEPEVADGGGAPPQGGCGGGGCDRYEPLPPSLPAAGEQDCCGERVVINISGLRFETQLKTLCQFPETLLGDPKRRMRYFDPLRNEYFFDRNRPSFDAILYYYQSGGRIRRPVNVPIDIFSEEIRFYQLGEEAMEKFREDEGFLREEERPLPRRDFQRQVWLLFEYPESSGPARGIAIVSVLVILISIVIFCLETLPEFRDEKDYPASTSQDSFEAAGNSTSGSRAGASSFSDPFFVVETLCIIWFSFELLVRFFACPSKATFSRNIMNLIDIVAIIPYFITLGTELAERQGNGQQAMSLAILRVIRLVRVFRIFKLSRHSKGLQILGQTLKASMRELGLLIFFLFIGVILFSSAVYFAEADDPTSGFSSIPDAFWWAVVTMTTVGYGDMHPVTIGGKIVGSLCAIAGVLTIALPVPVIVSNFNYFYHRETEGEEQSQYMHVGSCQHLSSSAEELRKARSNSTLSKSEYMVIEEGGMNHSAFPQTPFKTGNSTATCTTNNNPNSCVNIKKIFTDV
hERG (KCNH2), sequence (Q12809 whole entry): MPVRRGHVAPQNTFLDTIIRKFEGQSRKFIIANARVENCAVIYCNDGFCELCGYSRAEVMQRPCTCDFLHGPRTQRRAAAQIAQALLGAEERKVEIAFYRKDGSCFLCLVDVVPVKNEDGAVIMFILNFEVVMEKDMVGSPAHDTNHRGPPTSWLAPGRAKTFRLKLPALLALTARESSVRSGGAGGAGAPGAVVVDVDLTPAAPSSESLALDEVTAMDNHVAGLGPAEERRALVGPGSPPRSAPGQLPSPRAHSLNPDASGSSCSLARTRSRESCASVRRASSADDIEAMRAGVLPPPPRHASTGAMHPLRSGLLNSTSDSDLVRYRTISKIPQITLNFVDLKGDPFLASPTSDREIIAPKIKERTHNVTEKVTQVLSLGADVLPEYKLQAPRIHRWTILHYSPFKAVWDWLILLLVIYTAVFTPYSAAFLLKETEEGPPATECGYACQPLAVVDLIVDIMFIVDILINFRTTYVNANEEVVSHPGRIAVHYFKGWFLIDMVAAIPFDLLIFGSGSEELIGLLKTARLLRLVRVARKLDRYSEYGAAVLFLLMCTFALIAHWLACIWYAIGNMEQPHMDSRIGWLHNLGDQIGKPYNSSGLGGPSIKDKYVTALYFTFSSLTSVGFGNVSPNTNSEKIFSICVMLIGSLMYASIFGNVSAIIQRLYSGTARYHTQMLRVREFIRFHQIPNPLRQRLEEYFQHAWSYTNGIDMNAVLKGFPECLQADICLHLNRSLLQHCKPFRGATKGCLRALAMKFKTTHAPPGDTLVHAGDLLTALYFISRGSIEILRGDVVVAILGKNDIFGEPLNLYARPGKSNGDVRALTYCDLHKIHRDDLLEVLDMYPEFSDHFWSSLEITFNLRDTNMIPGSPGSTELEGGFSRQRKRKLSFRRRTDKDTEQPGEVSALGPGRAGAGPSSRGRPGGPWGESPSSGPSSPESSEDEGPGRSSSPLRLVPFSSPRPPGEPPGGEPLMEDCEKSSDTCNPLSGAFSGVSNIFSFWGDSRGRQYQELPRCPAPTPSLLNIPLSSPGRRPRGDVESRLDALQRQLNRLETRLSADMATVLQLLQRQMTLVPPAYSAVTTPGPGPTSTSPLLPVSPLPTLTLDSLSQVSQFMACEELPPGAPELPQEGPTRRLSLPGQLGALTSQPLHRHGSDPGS
Potassium voltage-gated channel subfamily A member 1, sequence (Q09470 whole entry): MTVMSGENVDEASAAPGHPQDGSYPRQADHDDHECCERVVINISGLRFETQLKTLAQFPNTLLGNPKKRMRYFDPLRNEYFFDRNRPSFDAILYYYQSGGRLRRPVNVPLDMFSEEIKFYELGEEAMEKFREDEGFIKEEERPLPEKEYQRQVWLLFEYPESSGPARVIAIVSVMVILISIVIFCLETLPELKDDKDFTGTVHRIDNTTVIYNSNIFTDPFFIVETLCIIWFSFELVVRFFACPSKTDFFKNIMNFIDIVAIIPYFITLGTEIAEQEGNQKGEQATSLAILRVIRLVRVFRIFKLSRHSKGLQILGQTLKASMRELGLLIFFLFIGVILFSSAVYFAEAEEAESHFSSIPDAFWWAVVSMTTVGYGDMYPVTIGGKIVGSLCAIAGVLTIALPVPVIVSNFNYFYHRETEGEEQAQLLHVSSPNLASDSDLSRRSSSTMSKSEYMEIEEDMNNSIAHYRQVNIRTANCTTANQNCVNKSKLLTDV
Potassium voltage-gated channel subfamily A member 6 (Homo sapiens), sequence (P17658 whole entry): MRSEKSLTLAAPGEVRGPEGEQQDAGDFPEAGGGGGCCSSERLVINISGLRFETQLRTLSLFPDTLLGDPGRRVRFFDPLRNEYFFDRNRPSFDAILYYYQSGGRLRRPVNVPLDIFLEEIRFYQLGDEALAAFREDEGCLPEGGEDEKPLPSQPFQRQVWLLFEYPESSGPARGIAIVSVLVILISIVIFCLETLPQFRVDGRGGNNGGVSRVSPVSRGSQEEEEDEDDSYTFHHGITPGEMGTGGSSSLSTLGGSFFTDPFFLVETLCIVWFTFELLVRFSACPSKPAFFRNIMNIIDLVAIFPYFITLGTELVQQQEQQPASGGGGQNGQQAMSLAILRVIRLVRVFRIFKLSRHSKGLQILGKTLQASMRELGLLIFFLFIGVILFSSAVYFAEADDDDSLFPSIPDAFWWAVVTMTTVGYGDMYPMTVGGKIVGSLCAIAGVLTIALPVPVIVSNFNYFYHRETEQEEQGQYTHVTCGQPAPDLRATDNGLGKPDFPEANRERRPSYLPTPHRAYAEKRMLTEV
Potassium voltage-gated channel subfamily A member 5 (Homo sapiens), sequence (P22460 whole entry): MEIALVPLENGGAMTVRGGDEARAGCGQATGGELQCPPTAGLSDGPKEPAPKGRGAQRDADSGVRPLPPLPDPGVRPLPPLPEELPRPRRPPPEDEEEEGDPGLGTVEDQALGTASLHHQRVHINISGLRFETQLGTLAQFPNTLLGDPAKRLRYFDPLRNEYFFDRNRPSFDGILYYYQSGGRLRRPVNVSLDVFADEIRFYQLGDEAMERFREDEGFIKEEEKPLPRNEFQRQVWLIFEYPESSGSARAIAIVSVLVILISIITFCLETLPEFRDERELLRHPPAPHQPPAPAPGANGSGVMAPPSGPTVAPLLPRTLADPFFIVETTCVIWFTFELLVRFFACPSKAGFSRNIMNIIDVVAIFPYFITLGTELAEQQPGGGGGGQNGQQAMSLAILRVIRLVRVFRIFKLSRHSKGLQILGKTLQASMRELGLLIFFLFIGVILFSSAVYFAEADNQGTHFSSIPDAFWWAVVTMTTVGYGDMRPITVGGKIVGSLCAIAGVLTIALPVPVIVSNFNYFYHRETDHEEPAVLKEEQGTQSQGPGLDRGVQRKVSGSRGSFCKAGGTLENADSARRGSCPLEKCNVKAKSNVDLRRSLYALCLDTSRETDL
Potassium voltage-gated channel subfamily A member 4 (Homo sapiens), sequence (P22459 whole entry): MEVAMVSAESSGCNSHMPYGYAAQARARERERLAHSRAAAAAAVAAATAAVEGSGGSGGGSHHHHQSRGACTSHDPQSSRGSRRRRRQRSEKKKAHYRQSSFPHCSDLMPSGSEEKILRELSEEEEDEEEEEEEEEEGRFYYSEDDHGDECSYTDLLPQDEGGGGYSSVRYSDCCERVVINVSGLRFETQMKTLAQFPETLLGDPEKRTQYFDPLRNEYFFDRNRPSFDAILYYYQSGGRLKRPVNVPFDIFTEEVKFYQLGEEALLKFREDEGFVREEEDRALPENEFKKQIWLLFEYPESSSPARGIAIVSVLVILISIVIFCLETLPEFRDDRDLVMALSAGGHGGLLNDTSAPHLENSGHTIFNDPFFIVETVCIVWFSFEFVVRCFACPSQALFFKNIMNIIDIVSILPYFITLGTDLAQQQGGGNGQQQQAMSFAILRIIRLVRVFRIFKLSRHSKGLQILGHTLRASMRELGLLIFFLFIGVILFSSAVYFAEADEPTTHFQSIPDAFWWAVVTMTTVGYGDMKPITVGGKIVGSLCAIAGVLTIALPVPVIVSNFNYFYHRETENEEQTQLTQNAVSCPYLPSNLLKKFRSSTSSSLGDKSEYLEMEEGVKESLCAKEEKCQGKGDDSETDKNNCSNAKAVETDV
Potassium voltage-gated channel subfamily A member 2, sequence (P16389 whole entry): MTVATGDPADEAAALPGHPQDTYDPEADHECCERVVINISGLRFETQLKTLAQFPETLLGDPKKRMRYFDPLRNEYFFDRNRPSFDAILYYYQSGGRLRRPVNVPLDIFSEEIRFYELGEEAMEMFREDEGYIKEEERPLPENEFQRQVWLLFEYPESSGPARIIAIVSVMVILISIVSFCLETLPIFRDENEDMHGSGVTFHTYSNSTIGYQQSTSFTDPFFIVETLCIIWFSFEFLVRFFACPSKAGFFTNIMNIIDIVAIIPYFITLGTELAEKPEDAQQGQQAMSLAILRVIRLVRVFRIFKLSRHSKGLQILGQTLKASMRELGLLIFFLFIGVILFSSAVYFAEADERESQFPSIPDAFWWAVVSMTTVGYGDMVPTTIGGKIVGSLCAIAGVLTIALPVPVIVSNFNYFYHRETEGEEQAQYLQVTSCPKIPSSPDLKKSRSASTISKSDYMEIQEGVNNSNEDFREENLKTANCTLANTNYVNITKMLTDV

O=c1ccc2c(OCCCCOc3ccc(O)cc3)c3ccoc3cc2o1
solubility [1]: 0.6 µM (≈ 0.22 µg/mL)

COc1ccccc1C(=O)NC[C@]1(c2ccsc2)CC[C@H](O)CC1
Activity (T-cell [2]): Active | inhibition at 5 µM (hERG (KCNH2)): 15% | IC50 [3]: 450 nM | inhibition (T-cell [4]): Active | IC50 [5]: 56.8 nM | inhibition [6]: inactive | inhibition [7]: 97.6% | inhibition [8]: Active | Activity (T-cell [9]): Active | Activity (T-cell line [10]): Non-Toxic | solubility thermodynamic at 24 h [11]: 72 µM (≈ 24.9 µg/mL) | Activity (T-cell line [12]): Non-Toxic

O=c1ccc2c(OCCCCOc3ccccc3)c3ccoc3cc2o1
solubility [13]: < 1000 µg/mL

COc1ccccc1C(=O)NCC1(c2ccsc2)CCCC1
IC50 [14]: 17400 nM

CCCNC(=O)O[C@H]1CC[C@@](CNC(=O)c2ccccc2OC)(c2ccsc2)CC1
Activity (T-cell [2]): Active | inhibition [15]: -1.1% | IC50 [16]: 136 nM | IC50 [17]: 124 nM | inhibition at 5 µM (hERG (KCNH2)): 21% | IC50 [3]: 230 nM | inhibition [18]: 27% | inhibition [19]: 6.4% | inhibition (T-cell [4]): Active | IC50 [5]: 26.1 nM | Stability [20]: Stable | Ratio IC50 [21]: < 2 | inhibition [7]: 90.7% | IC50 [22]: 308 nM | inhibition [8]: Active | Activity (T-cell [9]): Active | Activity (T-cell line [10]): Non-Toxic | solubility thermodynamic at 24 h [11]: 22 µM (≈ 9.47 µg/mL) | inhibition [23]: 11.4% | Activity (T-cell line [12]): Non-Toxic

COc1ccccc1C(=O)NCC1(c2ccccc2)CCC(=O)CC1
IC50 (T-cell [24]): 1000 nM | inhibition [7]: 87.5% | inhibition [8]: Active | IC50 [25]: 310 nM | IC50 [26]: 260 nM

Clc1ccccc1C(c1ccccc1)(c1ccccc1)n1cccn1
Activity [27]: 173 pA
